Measured values published in PubChem BioAssay.
Calls of active or inactive are those of the source.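 How the source made its calls, unless noted: active means viability loss from added drug above about 55%, and viability with drug at most 40%, in both replicates (limit read from the data, passing the limit was not always enough); inconclusive means both conditions met in only one replicate; inactive means neither replicate meets both conditions.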

Experiments:
[1] = reducers of endogenous Her2 protein level, primary screen, SKBR3 breast tumor cells, AlphaScreen, ATP viability (AID 461;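 active means Her2 level under about 52% in both replicate screens, with viability over 70% of control, limit read from the data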;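 on Her2 level: lower value means less Her2 protein in the cells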;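 on viability: percent of carrier control wells set as 100% viability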); settings: 18-24 h, measured here: SKBR3 viability, ATP luminescence, at 10 µM
[2] = target: Receptor tyrosine-protein kinase erbB-2 (Homo sapiens) (UniProt P04626); assay: as above; settings: 18-24 h, at 10 µM, stronger effect = lower value
Sequence of Receptor tyrosine-protein kinase erbB-2 (Homo sapiens) (P04626 whole entry, looked up): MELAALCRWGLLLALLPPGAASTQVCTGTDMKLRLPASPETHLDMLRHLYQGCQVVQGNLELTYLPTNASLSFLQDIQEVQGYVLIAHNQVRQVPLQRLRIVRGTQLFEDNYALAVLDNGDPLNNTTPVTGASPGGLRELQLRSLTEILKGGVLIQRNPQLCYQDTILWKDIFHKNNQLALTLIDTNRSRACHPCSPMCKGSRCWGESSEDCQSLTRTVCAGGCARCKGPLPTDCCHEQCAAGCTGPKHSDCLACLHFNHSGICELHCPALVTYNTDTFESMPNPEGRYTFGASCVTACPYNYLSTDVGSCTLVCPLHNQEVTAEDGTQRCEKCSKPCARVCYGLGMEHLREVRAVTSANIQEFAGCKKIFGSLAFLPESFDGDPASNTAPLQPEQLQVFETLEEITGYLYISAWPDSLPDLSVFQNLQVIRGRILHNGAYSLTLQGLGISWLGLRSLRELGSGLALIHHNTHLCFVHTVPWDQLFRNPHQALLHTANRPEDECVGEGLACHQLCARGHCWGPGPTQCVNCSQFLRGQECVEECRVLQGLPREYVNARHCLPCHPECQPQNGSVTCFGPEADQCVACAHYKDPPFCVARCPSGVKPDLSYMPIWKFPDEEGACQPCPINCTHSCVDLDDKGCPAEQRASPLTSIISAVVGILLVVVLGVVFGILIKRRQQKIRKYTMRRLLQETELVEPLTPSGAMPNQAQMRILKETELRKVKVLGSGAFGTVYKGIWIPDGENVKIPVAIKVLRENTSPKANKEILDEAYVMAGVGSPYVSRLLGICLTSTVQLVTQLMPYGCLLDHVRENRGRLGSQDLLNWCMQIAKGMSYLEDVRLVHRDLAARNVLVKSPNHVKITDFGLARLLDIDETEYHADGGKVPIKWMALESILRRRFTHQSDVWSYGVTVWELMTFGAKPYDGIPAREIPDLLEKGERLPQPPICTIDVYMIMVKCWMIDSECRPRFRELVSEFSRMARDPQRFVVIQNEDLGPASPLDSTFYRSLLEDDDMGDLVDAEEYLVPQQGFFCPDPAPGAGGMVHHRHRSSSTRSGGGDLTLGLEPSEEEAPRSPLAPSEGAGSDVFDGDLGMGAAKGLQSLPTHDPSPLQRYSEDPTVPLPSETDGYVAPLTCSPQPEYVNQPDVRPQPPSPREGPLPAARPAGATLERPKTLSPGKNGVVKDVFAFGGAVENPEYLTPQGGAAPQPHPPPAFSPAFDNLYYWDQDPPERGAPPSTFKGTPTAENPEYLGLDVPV

[3] = SK-BR-3 cell growth inhibitors, pilot screen, 24 h, human (AID 572;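 active means viability at or below 10% of carrier control in both of two separate runs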;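 further: compound exposure lasted between 18 and 24 h rather than exactly 24 h; 100% = carrier-treated control wells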); settings: SK-BR-3 viability, CellTiter-Glo luminescence, at 10 µM, stronger effect = lower value
[4] = HUVEC growth inhibition – cell-based, human, primary screen (AID 575;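 active means viability at or below 30% in both replicate assays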;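 further: 100% = median of untreated cell wells with 0.1% DMSO on each plate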); settings: HUVEC proliferation, CellTiter-Glo luminescence, 72 h; at 10 µM; stronger effect = lower value
In short: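 System – primary HUVEC, no more than 12 passages · Medium – Low-serum (2% FBS) EBM, supplemented · Times – 72 h exposure, 37 °C, 5% CO2, 30 min RT equilibration · Measured by – luminescent ATP assay · Read-out – % viability relative to median vehicle-well signal on each plate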

[5] = growth inhibitors of H69AR lung tumor, primary screen, human, duplicate replicates (AID 580;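 active means viability at or under a set limit in both replicates, limit being median viability minus 3 SD, cut at about 48% in these data, passing the limit was not always enough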;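 further: 100% = mean luminescence of untreated wells and 0% = no signal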); settings: H69AR lung tumor cells viability, ATP luminescence, 72 h; at 10 µM; stronger effect = lower value
[6] = reversal of MRP1-mediated doxorubicin resistance, pilot screen, H69AR cells, doxorubicin co-treatment (AID 601); settings: CellTiter-Glo, 72 h, at 10 µM; for differential viability (reversal): stronger effect = higher value
[7] = 384-well plate pilot, post-Golgi transport modulator project, inhibition of yeast transport mutant growth (AID 636; in the data active means inhibition above about 31%); settings: absorbance 615 nm, about 18 h, stronger effect = higher value
[8] = growth suppression of yeast trafficking mutant, preliminary HTS, modulators of trafficking downstream of Golgi apparatus project, 1536-format plate, OD 615 nm (AID 637; in the data active means inhibition above about 30%); settings: yeast transport mutant growth, absorbance 615 nm, 18 h; stronger effect = higher value
[9] = H69AR cells + 2 uM doxorubicin, measured here: viability with 2 uM doxorubicin, stronger effect = lower value
[10] = H69AR cells, compound alone cytotoxicity

SMILES	viability [1]	Her2 level [2]	viability [3]	viability [4]	viability [5]	differential viability (reversal) ([6]; H69AR cells + 2 uM doxorubicin)	viability [6, 9]	viability [6, 10]	inhibition [7]	inhibition [8]
O=C(NCC1CCCO1)C1CCN(c2ccc(S(=O)(=O)N3CCCC3)cc2)CC1 (stereo not given)	115%	112% (inactive)	115% (inactive)	99.2% (inactive)	80% (inactive)	-6.02% (inactive)	86%	80%	-5.45% (inactive)	-1.5% (inactive)
Cn1c(=O)c2c(nc(NCc3ccccc3)n2CCCc2ccccc2)n(C)c1=O	84%	88% (inactive)	84% (inactive)	69.5% (inactive)	83.4% (inactive)	-9.82% (inactive)	93.2%	83.4%	-0.81% (inactive)	-3.11% (inactive)
Cc1cc(C)c2c(n1)nn1c(N3CCN(c4cccc(Cl)c4)CC3)cc(C)nc21	98.5%	83.5% (inactive)	98.5% (inactive)	61.8% (inactive)	23.1% (active)	6.38% (inactive)	16.7%	23.1%	-5.68% (inactive)	3.65% (inactive)
O=C(Nc1nccs1)c1ccc(COc2ccccc2Br)o1	118%	91.5% (inactive)	118% (inactive)	50.3% (inactive)	80.9% (inactive)	-2.83% (inactive)	83.7%	80.9%	-2.27% (inactive)	-7.26% (inactive)
COCCn1c(SCC(=O)Nc2cccc(OC)c2)nnc1-c1ccccc1	101%	99.5% (inactive)	101% (inactive)	90.1% (inactive)	103% (inactive)	6.8% (inactive)	96.6%	103%	-3.51% (inactive)	4.43% (inactive)
COc1cc(OC)nc(NC(=O)CSc2nc3ccccc3o2)n1	87.5%	82.5% (inactive)	87.5% (inactive)	97.7% (inactive)	92.4% (inactive)	-2.58% (inactive)	94.9%	92.4%	-6.4% (inactive)	2.95% (inactive)
CCN(C(=O)COC(=O)c1cc(C)n(-c2ccc(F)cc2)c1C)C1CCS(=O)(=O)C1 (stereo not given)	85.5%	93.5% (inactive)	85.5% (inactive)	103% (inactive)	103% (inactive)	-0.795% (inactive)	104%	103%	-3.47% (inactive)	1.61% (inactive)
Cc1ccc(NC(=O)CSc2nnc(-c3cnccn3)n2Cc2ccco2)cc1C	80.5%	93% (inactive)	80.5% (inactive)	80.6% (inactive)	104% (inactive)	6.65% (inactive)	97.5%	104%	-1.82% (inactive)	-7.67% (inactive)
COc1ccc(C2/C(=C(/O)c3cnn(-c4ccccc4)c3C)C(=O)C(=O)N2CCN(C)C)cc1OC (stereo not given)	109%	86% (inactive)	109% (inactive)	102% (inactive)	101% (inactive)	1.86% (inactive)	98.7%	101%	-1.62% (inactive)	-2.54% (inactive)
Cc1cc(C)c2c(n1)nn1c(N3CCOCC3)cc(C)nc21	90%	87.5% (inactive)	90% (inactive)	110% (inactive)	87.1% (inactive)	-6.34% (inactive)	93.4%	87.1%	-4.86% (inactive)	0.79% (inactive)
COc1cc(S(=O)(=O)N2CCOCC2)ccc1NC(=O)COC(=O)c1ccccn1	114%	92% (inactive)	114% (inactive)	85.8% (inactive)	84.8% (inactive)	-12.8% (inactive)	97.6%	84.8%	-6.71% (inactive)	-0.18% (inactive)
O=C(Nc1ccc(-c2noc(-c3cccs3)n2)cc1)c1cccnc1	74.5%	93% (inactive)	74.5% (inactive)	54% (inactive)	32.9% (active)	-46.6% (inactive)	79.5%	32.9%	-0.81% (inactive)	-8.69% (inactive)
O=C(CSc1nnnn1-c1ccc2c(c1)OCO2)NCc1cccs1	88%	90.5% (inactive)	88% (inactive)	93.2% (inactive)	86.8% (inactive)	-7.04% (inactive)	93.8%	86.8%	-5.68% (inactive)	-1.64% (inactive)
CC1CN(Cc2nc3c(c(=O)[nH]c(=O)n3C)n2CC(N)=O)CC(C)O1 (stereo not given)	99.5%	97.5% (inactive)	99.5% (inactive)	88.6% (inactive)	102% (inactive)	9.96% (inactive)	92.4%	102%	0.51% (inactive)	0.67% (inactive)
COC(=O)c1ccccc1NC(=O)CSc1nc2c(c(=O)n(C)c(=O)n2C)n1C	86%	124% (inactive)	86% (inactive)	101% (inactive)	97% (inactive)	3.48% (inactive)	93.5%	97%	5.26% (inactive)	26.5% (inactive)
COc1ccc(-c2noc(CN3CCC(Cc4ccccc4)CC3)n2)cc1	94%	112% (inactive)	94% (inactive)	87.5% (inactive)	93.5% (inactive)	4.6% (inactive)	88.9%	93.5%	-4.8% (inactive)	-3.39% (inactive)
CC1(C)Cc2noc(N)c2C(C)(C)N1O	121%	91% (inactive)	121% (inactive)	89.5% (inactive)	95.6% (inactive)	14.8% (inactive)	80.8%	95.6%	-4.61% (inactive)	2.7% (inactive)
CCOC(=O)N1CCN(S(=O)(=O)c2ccc(Br)s2)CC1	103%	112% (inactive)	103% (inactive)	100% (inactive)	94.4% (inactive)	7.92% (inactive)	86.5%	94.4%	-3.03% (inactive)	2.95% (inactive)
COc1ccc(-c2nc(C#N)c(NCCCN(C)C)o2)cc1OC	95%	111% (inactive)	95% (inactive)	102% (inactive)	96.2% (inactive)	3.08% (inactive)	93.1%	96.2%	-0.26% (inactive)	-5% (inactive)
Cc1ccc2c(Cl)cc(Cl)c(OCc3c(C)noc3C)c2n1	102%	99.5% (inactive)	102% (inactive)	84.7% (inactive)	84.9% (inactive)	-0.21% (inactive)	85.1%	84.9%	6.08% (inactive)	13.3% (inactive)
C=CCOC(=O)C(C#N)c1nc2ccccc2nc1N1CCN(Cc2ccccc2)CC1 (stereo not given)	94%	79% (inactive)	94% (inactive)	77.7% (inactive)	84.1% (inactive)	-9.45% (inactive)	93.6%	84.1%	-4.53% (inactive)	2.3% (inactive)
COc1ccc(-n2ccnc2SCC(=O)NCc2ccc3c(c2)OCO3)cc1	128%	89.5% (inactive)	128% (inactive)	95.3% (inactive)	87.2% (inactive)	-5.35% (inactive)	92.6%	87.2%	-2.73% (inactive)	-1.9% (inactive)
C[N+]1=C2CCCCCN2C(O)(c2ccccc2)C1 (stereo not given)	97%	85% (inactive)	97% (inactive)	101% (inactive)	96.3% (inactive)	-1.28% (inactive)	97.6%	96.3%	-0.79% (inactive)	1.29% (inactive)
COc1ccccc1OC(=O)c1ccc2nsnc2c1	110%	89% (inactive)	110% (inactive)	91.8% (inactive)	100% (inactive)	11.6% (inactive)	88.4%	100%	-8.16% (inactive)	-6.55% (inactive)
CCOC(=O)c1ccc(S(=O)(=O)Nc2cc(C(C)(C)C)no2)cc1	92%	97% (inactive)	92% (inactive)	112% (inactive)	101% (inactive)	-2.06% (inactive)	103%	101%	-3.25% (inactive)	-3.81% (inactive)
CCC(=O)N1CCc2cc(OC)c(OC)cc2C1COc1ccc(C(=O)OC)cc1 (stereo not given)	94.5%	83% (inactive)	94.5% (inactive)	87.2% (inactive)	91.5% (inactive)	-2.33% (inactive)	93.9%	91.5%	-5.33% (inactive)	1.61% (inactive)
Cc1cc(C(=O)NCCCN2CCN(C3CCCCC3)CC2)n(-c2ccccc2)n1	94%	111% (inactive)	94% (inactive)	111% (inactive)	103% (inactive)	11.8% (inactive)	90.8%	103%	1.73% (inactive)	-8.33% (inactive)
CCC(Sc1nc2sc(C(=O)OC)c(C)c2c(=O)n1N)C(=O)NCC1CCCO1 (stereo not given)	102%	88% (inactive)	102% (inactive)	94.2% (inactive)	82.2% (inactive)	-5.51% (inactive)	87.7%	82.2%	-6.49% (inactive)	-1.27% (inactive)
